Test results reported in ChEMBL document CHEMBL2406990, “Guanidine alkaloids from Plumbago zeylanica” (J Nat Prod, 2013).

Legend:
MDA-MB-231 = assay: Cytotoxicity against human MDA-MB-231 cells after 72 hrs by SRB assay; type: functional, cell-based; conditions: MDA-MB-231, 72 h
How it was run: (§1)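 Cells seeded and left 24 h, then exposed to serial dilutions of compound (top concentration 100 μM). Incubation 72 h at 37 °C in humidified 5% CO2. Fixed with 10% trichloroacetic acid (4 °C, 1 h), water-washed, dried, stained 15 min with 0.4% SRB in 1% acetic acid. Unbound dye removed with 1% acetic acid, bound dye taken up in 10 mM Tris base, A510 read. Triplicate, IC50.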

PANC-1 = assay: Cytotoxicity against human PANC1 cells after 72 hrs by SRB assay; type: functional, cell-based; conditions: PANC-1, 72 h; how it was run: as §1

Q: How did the IC50 (MDA-MB-231) turn out when `CC1=C[C@@H](C[C@@H](C(=O)O)[C@@H]2CN(CC(O)CCO[C@H]3OC[C@@H](O)[C@H](O)[C@H]3O)C(=N)N2)OC1=O` (stereo partly drawn) was run?
A: > 10 µM

Q: What about the IC50 (PANC-1) of the same molecule?
A: > 10 µM

Q: With `C/C(=C\CC[C@@H](C(=O)O)[C@@H]1CN(CC(O)CCO)C(=N)N1)CO` (stereo partly drawn) as the molecule, how does the IC50 (MDA-MB-231) read?
A: > 10 µM

Q: What about the IC50 (PANC-1) of the same molecule?
A: > 10 µM

Q: Which results are given for `CC(C)=CCC[C@@H](C(=O)O)[C@@H]1CNC(=N)N1`?
A: IC50 (MDA-MB-231): > 10 µM; IC50 (PANC-1): > 10 µM

Q: With `CC1=C[C@@H](C[C@@H](C(=O)O)[C@@H]2CNC(=N)N2)OC1=O` as the molecule, how does the IC50 (MDA-MB-231) read?
A: > 10 µM

Q: And the IC50 (PANC-1)?
A: > 10 µM

Q: Which IC50 (MDA-MB-231) does the source give for `CC(C)=C[C@@H]1C[C@@H](C(=O)O)[C@@H]2CN(CC(O)CCO)C(=N)N12` (stereo partly drawn) here?
A: > 10 µM

Q: And the IC50 (PANC-1)?
A: > 10 µM

Q: For `CC(C)=C[C@@H]1C[C@@H](C(=O)O)[C@@H]2CN(CC(O)CCO[C@H]3OC[C@@H](O)[C@H](O)[C@H]3O)C(=N)N12` (stereo partly drawn), which IC50 (MDA-MB-231) is on record?
A: > 10 µM

Q: And the IC50 (PANC-1)?
A: > 10 µM

Q: How did the IC50 (MDA-MB-231) turn out when `C/C(=C\CC[C@@H](C(=O)O)[C@@H]1CN(CC(O)CCO[C@H]2OC[C@@H](O)[C@H](O)[C@H]2O)C(=N)N1)CO` (stereo partly drawn) was run?
A: > 10 µM

Q: And the IC50 (PANC-1)?
A: > 10 µM

Q: How did the IC50 (MDA-MB-231) turn out when `CC(C)=C[C@@H]1C[C@@H](C(=O)O)[C@@H]2CNC(=N)N12` was run?
A: > 10 µM

Q: And the IC50 (PANC-1)?
A: > 10 µM

Q: Which results are given for `C/C(=C\CC[C@@H](C(=O)O)[C@@H]1CNC(=N)N1)CO`?
A: IC50 (MDA-MB-231): > 10 µM; IC50 (PANC-1): > 10 µM

Q: What does the source list for `CC(C)=CCC[C@@H](C(=O)O)[C@@H]1CN(CC(O)CCO[C@H]2OC[C@@H](O)[C@H](O)[C@H]2O)C(=N)N1` (stereo partly drawn)?
A: IC50 (MDA-MB-231): > 10 µM; IC50 (PANC-1): > 10 µM

Q: Which IC50 (MDA-MB-231) does the source give for `CC(C)=CCC[C@@H](C(=O)O)[C@@H]1CN(CC(O)CCO)C(=N)N1` (stereo partly drawn) here?
A: > 10 µM

Q: What about the IC50 (PANC-1) of the same molecule?
A: > 10 µM

Q: Which IC50 (MDA-MB-231) does the source give for `CC1=C[C@@H](C[C@@H](C(=O)O)[C@@H]2CN(CC(O)CCO)C(=N)N2)OC1=O` (stereo partly drawn) here?
A: > 10 µM

Q: And the IC50 (PANC-1)?
A: > 10 µM

Q: `CC(C)(O)CCC[C@@H](C(=O)O)[C@@H]1CNC(=N)N1` was tested. Which IC50 (MDA-MB-231) did it give?
A: > 10 µM

Q: What about the IC50 (PANC-1) of the same molecule?
A: > 10 µM

Q: How did the IC50 (MDA-MB-231) turn out when `CC(=O)O[C@H]1C(=O)[C@@]2(C)[C@H]([C@H](OC(=O)c3ccccc3)[C@]3(O)C[C@H](OC(=O)[C@H](O)[C@@H](NC(=O)c4ccccc4)c4ccccc4)C(C)=C1C3(C)C)[C@]1(OC(C)=O)CO[C@@H]1C[C@@H]2O` [PACLITAXEL] was run?
A: < 1 µM

Q: And the IC50 (PANC-1)?
A: < 1 µM
